Assay results taken from ChEMBL document CHEMBL1124799, “1,4-bis(3-oxo-2,3-dihydropyridazin-6-yl)benzene analogues: potent phosphodiesterase inhibitors and inodilators” (1990).

What was measured:
Felis catus [1] = assay: The dose required to cause 50% increase in the contractility and inotropic activity as dLVP/dt(max) in anesthetized cat; assay type: functional
How it was run: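 Pentobarbitone-anesthetized cats (60 mg/kg ip), given pempidine 5 mg/kg and then propranolol 1 mg/kg iv plus 3–4 mg/kg sc. Cats responding to isoprenaline 0.01–0.1 μg/kg iv with less than a 100% contractility rise were rejected. Test compound given as an iv bolus, with dLVP/dt(max) as the read-out. ED50 is the dose giving a 50% rise over control, from dose-response curves, mean of ≥2 experiments. Duration was scored by the time for dLVP/dt to return to control.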

[2] = system: Phosphodiesterase 3 (Felis catus); assay: Inhibition of phosphodiesterase 3 enzyme activity by 50%
Felis catus [3] = assay: ED15 is the dose producing 15% decrease in autoperfused hindquarters perfusion pressure in anesthetized cat; assay type: functional
How it was run: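 Anesthetized cats (either sex, 1.9–2.5 kg; pentobarbitone 60 mg/kg ip), ganglion-blocked with pempidine 5 mg/kg, then β-blocked with propranolol 1 mg/kg iv plus 3–4 mg/kg sc, heparinized 500 units/kg iv. Hindquarters autoperfused via the descending aorta. Test compound given as an iv bolus. ED15 taken as the dose lowering perfusion pressure by 15%, from dose-response curves, mean of ≥2 experiments.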

[4] = system: Phosphodiesterase 3 (Felis catus); assay: Inhibition of Phosphodiesterase 3

## Nc1ccc(C2=NNC(=O)CC2)cc1
Felis catus [1]
  ED50: 4.43 µmol/kg
[2]
  IC50: 61.7 µM
Felis catus [3]
  ED15: 1.4 µM/kg

## CC1CC(=O)NN=C1c1ccc(C2=NNC(=O)CC2C)cc1 (configuration not stated)
Felis catus [1]
  ED50: 0.06 µmol/kg
[2]
  IC50: 0.11 µM
Felis catus [3]
  ED15: 0.04 µM/kg

## CC(=O)Nc1ccc(-c2ccc(O)nn2)cc1
[2]
  IC50: 6.38 µM

## Oc1ccc(-c2ccc(-c3ccc(O)nn3)s2)nn1
Felis catus [1]
  ED50: 0.73 µmol/kg
[2]
  IC50: 0.49 µM
Felis catus [3]
  ED15: 0.38 µM/kg

## Nc1ccc(-c2ccc(O)nn2)cc1
[2]
  IC50: 22.8 µM

## CC(=O)Nc1ccc(C2=NNC(=O)CC2C)cc1 (configuration not stated)
Felis catus [1]
  ED50: 0.03 µmol/kg
Felis catus [3]
  ED15: 0.08 µM/kg

## Oc1ccc(-c2ccc(-c3ccc(-c4ccc(O)nn4)cc3)cc2)nn1
[2]
  IC50: > 100 µM

## Cc1cc(O)nnc1-c1ccc(-c2nnc(O)cc2C)cc1
[2]
  IC50: 37.5 µM

## O=C1CCC(c2ccc(C3=NNC(=O)CC3)cc2)=NN1
Felis catus [1]
  ED50: 0.55 µmol/kg
[2]
  IC50: 0.64 µM
Felis catus [3]
  ED15: 0.12 µM/kg

## Oc1ccc(-c2ccc(-c3ccc(O)nn3)cc2)nn1
Felis catus [1]
  ED50: 0.04 µmol/kg
[2]
  IC50: 0.33 µM
Felis catus [3]
  ED15: 0.06 µM/kg

## CC1CC(=O)NN=C1c1ccc(C(N)=O)cc1 (configuration not stated)
Felis catus [1]
  ED50: 0.07 µmol/kg
[2]
  IC50: 2.23 µM
Felis catus [3]
  ED15: 0.1 µM/kg

## CC1CC(=O)NN=C1c1ccc(-c2ccc(O)nn2)cc1 (configuration not stated)
Felis catus [1]
  ED50: 0.02 µmol/kg
[2]
  IC50: 0.07 µM
Felis catus [3]
  ED15: 0.01 µM/kg

## CC1CC(O)=NN=C1c1ccc(-n2ccnc2)cc1 (configuration not stated) [CI-930]
Felis catus [1]
  ED50: 0.18 µmol/kg
Felis catus [3]
  ED15: 0.09 µM/kg

## O=C1CCC(c2ccc(-n3ccnc3)cc2)=NN1 [IMAZODAN]
Felis catus [1]
  ED50: 0.64 µmol/kg
Felis catus [3]
  ED15: 0.42 µM/kg

## CC1CC(=O)NN=C1c1ccc(N)cc1 (configuration not stated)
Felis catus [1]
  ED50: 1.7 µmol/kg
[2]
  IC50: 37 µM
Felis catus [3]
  ED15: 0.5 µM/kg

## CC(=O)Nc1ccc(C2=NNC(=O)CC2)cc1
Felis catus [1]
  ED50: 0.19 µmol/kg
[2]
  IC50: 7.13 µM
Felis catus [3]
  ED15: 0.2 µM/kg

## CC1SC(=O)NN=C1c1ccc(C2=NNC(=O)SC2C)cc1 (configuration not stated)
Felis catus [1]
  ED50: 0.13 µmol/kg
Felis catus [3]
  ED15: 0.09 µM/kg
[4]
  IC50: 0.08 µM

## Oc1ccc(-c2cccc(-c3ccc(O)nn3)c2)nn1
[2]
  IC50: 3.9 µM
Felis catus [3]
  ED15: 3.23 µM/kg
